This passage reports cytotoxicity results from ChEMBL document CHEMBL4513216, “Probing the Open Global Health Chemical Diversity Library for Multistage-Active Starting Points for Next-Generation Antimalarials” (ACS Infect Dis, 2020).

The nature of this data set: Toxicity liver stage against HepG2, at 10uM. It counts as cell-based. The arrangement: test concentration 10 uM, cell line HepG2-A16-CD81EGFP. The note with it: human, HepG2-A16-CD81EGFP cells; read-out: INHIBITION
The essentials: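 Uninfected HepG2-A16-CD81EGFP cells, 3 × 10^3 per well, 1536-well, plated on prespotted compound at 10 μM final, parasite-free screening media added to match infected plates; puromycin 10 μM positive, DMSO 0.5% negative; run in parallel with 48 h PbLuc assay at 37 °C, 5% CO2; viability by CellTiter-Glo luminescence, normalized to controls.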
`Cc1ccc2c(c1)OC(C)CN2C(=O)CCc1cccnc1` (centres undefined): the cytotoxicity at 10 µM is -52.8%.

Turning to `COCC(=O)Nc1ccc(-c2noc([C@@H]3CCCN3)n2)cn1`, the cytotoxicity at 10 µM is -1.16%.

With `CC(=O)N1CCc2nc(N(C)C)nc(NCCc3ccccc3)c2CC1`, the cytotoxicity at 10 µM was -2.38%.

With `CN1C[C@@H](C(=O)NC(C)(C)C)[C@@]2(COc3ccc(F)cc3C2=O)C1`, the cytotoxicity at 10 µM was 1.5%.

As to `COc1cc(F)ccc1-c1cc(N)ccn1`, the cytotoxicity at 10 µM is -9.5%.

Take `Cc1c(NCc2ccc(C#N)cc2)cccc1S(=O)(=O)NC1CC1`: the cytotoxicity at 10 µM was 20.9%.

With `Cc1cnn(CCNc2ncnc3c2CCN(CC2CCOC2)CC3)c1` (centres undefined), the cytotoxicity at 10 µM was -4.24%.

For the compound `O=C(Nc1cccn(Cc2ccc(F)cc2)c1=O)c1csnn1`, the cytotoxicity at 10 µM turned out to be 1.51%.

Regarding `O=C(O)c1cc(S(=O)(=O)Nc2cc(Cl)ccc2F)cc2c1OCCO2`, the cytotoxicity at 10 µM was -18.7%.

For `CC1=N[C@@]2(CC[C@@H]3CN(Cc4cccc(Cl)c4)C[C@@H]32)C(=O)N1CC1CC1`, the cytotoxicity at 10 µM is 0.758%.

For the compound `Cc1cc(CCC(N)=O)cc(C2CCCN2Cc2cnc(C)nc2)n1` (centres undefined), the cytotoxicity at 10 µM was -26.1%.

With `Cn1cccc1C(=O)NCc1cn2c(n1)CN(c1ncccn1)CC2`, the cytotoxicity at 10 µM was -109%.

As for `O=C(COc1ccccc1)NCC1CC1`, the cytotoxicity at 10 µM came to 7.76%.

Take `CN(C)CCNC(=O)c1ccc2ccc(N(C)CC3CC3)n2c1`: the cytotoxicity at 10 µM was -2.69%.

For the compound `Cc1nccc([C@@H]2C[C@@H]3CCN(S(=O)(=O)N(C)C)C[C@H]3O2)n1`, the cytotoxicity at 10 µM is -3.38%.

Turning to `Cc1nc(CN2CCOCC3(CCN(c4ccccn4)C3)C2)cs1` (centres undefined), the cytotoxicity at 10 µM stood at 12.8%.

Turning to `COc1ccc(CN2C[C@@H]3OCCN(c4ncccn4)[C@@H]3C2)cc1`, the cytotoxicity at 10 µM came out at 4.71%.

For the compound `O=C(NCC1CCCO1)Nc1nnc(C(F)(F)F)s1` (centres undefined), the cytotoxicity at 10 µM was determined as 1.72%.

`CC1CN(C(=O)CN(Cc2ccco2)Cc2cccs2)CCO1` (centres undefined): the cytotoxicity at 10 µM is -7.68%.

Turning to `Clc1ccc(-n2cc(CNC3CCc4ncnn4C3)cn2)cc1` (centres undefined), the cytotoxicity at 10 µM amounted to 0.77%.

Take `CC(CN1CCOCC1)NC(=O)c1cccc2cn[nH]c12` (centres undefined): the cytotoxicity at 10 µM is -7.18%.

Turning to `CC(C)Cn1cncc1-c1nc2c([nH]1)CC(C)(C)CNC2=O`, the cytotoxicity at 10 µM was -1.41%.

As to `O=C1COC[C@H]([C@H](O)c2ccc(NC(=O)c3ccco3)cc2)N1`, the cytotoxicity at 10 µM was -2.33%.

Regarding `CCC(C)(C)NC(=O)c1nnn(-c2cccc3c2CCN(C)C3)c1C`, the cytotoxicity at 10 µM was -0.663%.

Take `CN(Cc1ccc(Cl)cc1)C(=O)Nc1cnn(CC(N)=O)c1`: the cytotoxicity at 10 µM is -17.6%.

For `CC(C)(CNC(=O)OC(C)(C)C)NC(=O)C1CC(=O)N(C2CC2)C1` (centres undefined), the cytotoxicity at 10 µM stood at 14.3%.

For the compound `CN1CCCCC12Cc1ccccc1CN(C(=O)C1CCCC1)C2` (centres undefined), the cytotoxicity at 10 µM amounted to 2.88%.

In the case of `CS(=O)(=O)N1CCCC(Cc2cnc(Br)cn2)C1` (centres undefined), the cytotoxicity at 10 µM came to 17.3%.

For `CC(C)(C)C(=O)N1C[C@H](c2ccsc2)[C@H]2CN(Cc3cccs3)CC[C@H]21`, the cytotoxicity at 10 µM is 12.7%.

For the compound `CN(C)C1(CNC(=O)CC=Cc2ccc(F)cc2)CCOCC1`, the cytotoxicity at 10 µM turned out to be 8.99%.

As to `COCCC(=O)NC1CCN(CC2(c3cccc(F)c3)CCCC2)CC1`, the cytotoxicity at 10 µM is -24.7%.

`CN(C)CCOCC1CN(C(=O)N2CCCC2)Cc2ccnn2C1` (centres undefined): the cytotoxicity at 10 µM stood at 4.55%.

On to `CCOCCN1CCCC(c2cc(C(N)=O)[nH]n2)C1` (centres undefined), for which the cytotoxicity at 10 µM was 3.78%.

Regarding `COCC1COCCC12CCN(C(=O)CCc1ccccc1)CC2` (centres undefined), the cytotoxicity at 10 µM is -9.8%.

Turning to `Cn1ccc(C(=O)N2CCC(Cc3cccc4ncccc34)CC2)n1`, the cytotoxicity at 10 µM was -3.17%.

Regarding `CCC(CO)NC(=O)c1cc(COc2ccc(OC)cc2Cl)[nH]n1` (centres undefined), the cytotoxicity at 10 µM worked out at 2.2%.

Turning to `NS(=O)(=O)c1cccnc1Nc1c(Cl)cccc1Cl`, the cytotoxicity at 10 µM was -11.8%.

On to `NCc1cn(-c2ccccc2C(=O)NCc2ccccc2)cn1`, for which the cytotoxicity at 10 µM was 3.32%.

`COCCc1noc(-c2cn(Cc3ccc(OC)cc3)nn2)n1`: the cytotoxicity at 10 µM was 5.07%.
